In data set [1] the test system is HCT-116. Description: Antiproliferative activity against p21+/+ human HCT116 cells. It counts as functional, cell-based.
Data set [2] in a line: Antiproliferative activity against p21-/- human 80S14 cells. The format is functional, cell-based.
Data set [3] has as its system DLD-1. Description: Antiproliferative activity against human DLD1 cells. It counts as functional, cell-based.
Data set [4] concerns LoVo. As to the kind of experiment: Antiproliferative activity against human LoVo cells. The format is functional, cell-based.
The test system of data set [5] is SW-620. Description: Antiproliferative activity against human SW620 cells. The format is functional, cell-based.
Data set [6] is described as follows: Plasma concentration in mouse at 50 mg/kg, po after 1 hr. The format is ADME, organism-based. Also on record: dose 50 mg/kg, route oral. The procedure, abridged:
(§1)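 Nude mice were dosed orally at 50 mg/kg. Blood was sampled at 1 and 4 h, and plasma levels were reported in […].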

The test system of data set [7] is HT-29. As to the kind of experiment: Antiproliferative activity against human HT-29 cells. It counts as functional, cell-based.
A short description of data set [8]: Plasma concentration in mouse at 50 mg/kg, po after 4 hrs. It counts as ADME, organism-based. Also on record: dose 50 mg/kg, route oral. The procedure, abridged:
as §1

In data set [9] the test system is LoVo. As to the kind of experiment: Anticancer activity against human LoVo cells xenografted mouse at 50 mg/kg, po administered 20 days measured on day 21 relative to control. The format is functional. The procedure, abridged:
(§2)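 Female athymic nu/nu mice were given 1×10^7 LoVo cells SC in the flank. Cells were cultured in RPMI with 10% FBS. At 90–120 mg tumour mass (day zero), mice were randomised 5 per group. Tumour mass was calculated as (length×width²)/2 every 7 days and expressed as relative growth versus day zero, treated versus control. Student t-test was run on log relative growth, with significance at p≤0.05.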

For data set [10], the system named is LoVo. As to the kind of experiment: Anticancer activity against human LoVo cells xenografted mouse at 30 mg/kg, po administered 20 days measured on day 21 relative to control. It counts as functional. The procedure, abridged: as §2
For orientation: In xenograft studies the graft and the host belong to different species.

Data set [11] is described as follows: Induction of oligomerization of tubulin.
A short description of data set [12]: Binding affinity to tubulin. A digest of the protocol:
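Binding was read by the fluorescence change of compound and tubulin tryptophan residues on binding, using unlabelled tubulin with intrinsic tryptophan fluorescence as reporter. KD was derived from this signal.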

Molecules are shown by their SMILES. Activity calls are given as the source filed them. The rule behind the calls is not given here.

In general, IC50 refers to the concentration needed to halve the response being measured. Higher therefore signals a need for much substance. Take `CC(C)CC(=O)Nc1cncc(-c2ccnc3c(C(=O)c4cccs4)cnn23)c1`: the IC50 in data set [1] is over 2600 nM; in data set [2] it was 7600 nM.

With `CC(CC(=O)Nc1cc(-c2ccnc3c(C(=O)c4cccs4)cnn23)ccc1F)C(F)(F)F` (stereo unspecified), the IC50 was 2500 nM in [1] and 120 nM in data set [2].

In the case of `O=C(Nc1ccccc1)c1cccc(-c2ccnc3c(C(=O)c4cccs4)cnn23)c1`, the IC50 in [1] came out at 5100 nM; in data set [2], 310 nM.

In the case of `CC(C)CC(=O)Nc1cc(-c2ccnc3c(C(=O)c4cccs4)cnn23)cs1`, the IC50 in data set [1] is over 20000 nM; in data set [2], 7800 nM.

For the molecule `Cc1ccc(-c2ccnc3c(C(=O)c4cccs4)cnn23)cc1NC(=O)CC(C)C`, the IC50 stood at 9200 nM in [1] and 1000 nM in data set [2].

Take `CC(C)(C)CCNc1cccc(-c2ccnc3c(C(=O)c4cccs4)cnn23)c1`: the IC50 was found to be 4800 nM in data set [1] and 550 nM in [2].

Regarding `O=C(NC1CCCC1)c1cccc(-c2ccnc3c(C(=O)c4cccs4)cnn23)c1`, the figures for the IC50 in data set [1] and in [2] were 6800 nM and 390 nM, respectively.

`CCCCNC(=O)c1cccc(-c2ccnc3c(C(=O)c4cccs4)cnn23)c1`: the figures for the IC50 in [1] and in data set [2] were 5300 nM and 340 nM, respectively.

For `COc1ccc(-c2ccnc3c(C(=O)c4cccs4)cnn23)cc1NC(=O)CC(C)C`, the IC50 in [1] worked out at 19000 nM; in data set [2], 6400 nM.

For the molecule `CC(C)OC(=O)Nc1cccc(-c2ccnc3c(C(=O)c4cccs4)cnn23)c1`, the IC50 in [2] was found to be 51 nM. This counts as double-digit nanomolar.

For `C/C=C/CNc1cccc(-c2ccnc3c(C(=O)c4cccs4)cnn23)c1`, the values for the IC50 in [1] and in data set [2] were 3800 nM and 430 nM, respectively.

Regarding `CC(C)NC(=O)Nc1cc(-c2ccnc3c(C(=O)c4cccs4)cnn23)ccc1F`, the IC50 in data set [1] was 5300 nM; in data set [3] it was 19 nM; in data set [4] it was 11 nM; in [2], 41 nM; in data set [5], 12 nM; in [7], 17 nM. The concentration at 1 h in [6] is 14 ng/mL. Also, the concentration at 4 h in [8] was determined as 8 ng/mL.

In the case of `CC(C)CC(=O)Nc1ccc(-c2ccnc3c(C(=O)c4cccs4)cnn23)s1`, the IC50 in [1] is over 20000 nM; in [3], 620 nM; in data set [4], 680 nM; in data set [2] it was 2000 nM; in data set [5] it was 760 nM; in data set [7], 670 nM.

Regarding `CC(C)(C)CC(=O)Nc1cc(-c2ccnc3c(C(=O)c4cccs4)cnn23)ccc1F`, the figures for the 50% inhibitory concentration (IC50) in data set [1] and in data set [2] were 3700 nM and 190 nM, respectively.

`CC(C)NC(=O)c1cccc(-c2ccnc3c(C(=O)c4cccs4)cnn23)c1`: the values for the IC50 in data set [1] and in data set [2] were over 13000 nM and 680 nM, respectively.

The molecule `CC(C)NC(=O)Nc1cccc(-c2ccnc3c(C(=O)c4cccs4)cnn23)c1` registered an IC50 in data set [2] of 89 nM. This lies in the double-digit nanomolar range.

On to `CC(C)CC(=O)Nc1cc(-c2ccnc3c(C(=O)c4cccs4)cnn23)ccc1Cl`, for which the IC50 in data set [1] was found to be 8800 nM; in data set [2] it was 430 nM.

What is called T/C is the ratio of treated to control. As a reminder, the Kd is the constant that tells how readily two partners part at equilibrium. A higher Kd goes with weaker binding. On to `CC(C)CC(=O)Nc1cc(-c2ccnc3c(C(=O)c4cccs4)cnn23)ccc1F`, for which the IC50 in [1] was 3200 nM; in data set [3] it was 16 nM; in [4], 15 nM; in data set [2] it was 89 nM; in data set [5], 15 nM; in data set [7], 16 nM. Also, the values for the T/C in data set [9] and in [10] were 24% and 57%, respectively. Moreover, the concentration at 1 h in [6] amounted to 110 ng/mL. Moreover, the result in data set [11] was inactive. In data set [8], this molecule displayed a concentration at 4 h of 40 ng/mL. This molecule had a Kd in data set [12] of 2500 nM.

With `CC(C)CCNc1cccc(-c2ccnc3c(C(=O)c4cccs4)cnn23)c1`, the IC50 in data set [1] was found to be 5700 nM; in data set [3], 120 nM; in data set [4], 81 nM; in [2], 770 nM; in [5], 110 nM; in data set [7] it was 450 nM.

Regarding `CC(C)CC(=O)Nc1ccc(Cl)c(-c2ccnc3c(C(=O)c4cccs4)cnn23)c1`, the IC50 in data set [1] was found to be 20000 nM; in data set [2], 2800 nM.

Consider `CC(C)CNC(=O)c1cccc(-c2ccnc3c(C(=O)c4cccs4)cnn23)c1`, for which the IC50 came out at 5700 nM in [1]; 60 nM in data set [3]; 150 nM in data set [4]; 400 nM in [2]; 150 nM in data set [5]; 150 nM in data set [7].

For `CC(C)CC(=O)Nc1cccc(-c2ccnc3c(C(=O)c4cccs4)cnn23)c1`, in data set [2], the IC50 is 140 nM. Moreover, the result in [11] was inactive. Also, binding in data set [12] was put at a Kd of 4300 nM.

The record behind these values is ChEMBL document CHEMBL1152747, “Synthesis, SAR study and biological evaluation of novel pyrazolo[1,5-a]pyrimidin-7-yl phenyl amides as anti-proliferative agents” (Bioorg Med Chem, 2009).
